Experimental data: article PMC11792172 (Journal of natural products, 2025)
Like-named read-outs stand apart in the source and are kept apart here.

Columns and labels:
Na+/K+-ATPase (NKA) [1] = assay: Na+/K+-ATPase activity assay; type: biochemical; settings: for effect on NKA at a high concentration: high concentration (>100 μM), Figure 3
In short: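 Luminescent ADP detection read out enzyme activity by quantifying the ADP formed during the enzymatic first half-reaction. Assays were run in triplicate and were representative of three independent experiments. IC50 was obtained from dose-response curves by nonlinear regression.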

[2] = tested on: MDA-MB-231 breast cancer cells; assay: Cytotoxicity assay; type: cell-based; settings: Homo sapiens, MDA-MB-231, 72 h, read-out: IC50, inhibition of viability, MDA-MB-231
[3] = tested on: OVCAR3 ovarian cancer cells; assay: Cytotoxicity assay; type: cell-based; settings: Homo sapiens, OVCAR-3, 72 h, read-out: IC50, inhibition of viability, OVCAR3
[4] = tested on: OVCAR5 ovarian cancer cells; assay: Cytotoxicity assay; type: cell-based; settings: Homo sapiens, OVCAR-5, 72 h, read-out: IC50, inhibition of viability, OVCAR5
[5] = tested on: MDA-MB-435 melanoma cells; assay: Cytotoxicity assay; type: cell-based; settings: Homo sapiens, MDA-MB-435, 72 h, read-out: IC50, inhibition of viability, MDA-MB-435
Na+/K+-ATPase (NKA) [6] = settings: read-out: IC50, inhibition of NKA activity, cited from earlier work

## CO[C@H]1C[C@H](O[C@H]2CC[C@@]3(C)[C@@H](C2)C[C@@H]2O[C@]24[C@@H]3[C@H](OC(C)=O)C(=O)[C@]2(C)[C@@H](C3=CC(=O)OC3)CC[C@]42O)O[C@@H](C)[C@@H]1OC(C)=O [1a, (−)-11,4′-di-O-acetylcryptanoside A]
Na+/K+-ATPase (NKA) [1]
  effect on NKA at a high concentration: activate NKA

## CC(=O)O[C@H]1C(=O)[C@@]2(C)[C@H]([C@H](OC(=O)c3ccccc3)[C@]3(O)C[C@H](OC(=O)[C@H](O)[C@@H](NC(=O)c4ccccc4)c4ccccc4)C(C)=C1C3(C)C)[C@]1(OC(C)=O)CO[C@@H]1C[C@@H]2O [Paclitaxel, paclitaxel]
[2]
  IC50: 3.8 ± 0.1 nM
[3]
  IC50: 4.9 ± 0.1 nM
[4]
  IC50: 7.3 ± 0.1 nM
[5]
  IC50: 1.9 ± 0.1 nM

## CO[C@H]1C[C@H](O[C@H]2CC[C@@]3(C)[C@@H](C2)C[C@@H]2O[C@]24[C@@H]3[C@H](O)C(=O)[C@]2(C)[C@@H](C3=CC(=O)OC3)CC[C@]42O)O[C@@H](C)[C@@H]1O [compound 1, (−)-Cryptanoside A]
Na+/K+-ATPase (NKA) [6]; data reported previously
  IC50: 1200 ± 100 nM

## CO[C@H]1C[C@H](O[C@H]2CC[C@@]3(C)[C@@H](C2)C[C@@H]2O[C@]24[C@@H]3[C@H](O)C(=O)[C@]2(C)[C@H](C3=CC(=O)OC3)CC[C@]42O)O[C@@H](C)[C@@H]1O [compound 2, (−)-17-epi-cryptanoside A]
Na+/K+-ATPase (NKA) [1]; read-out: IC50, inhibition of NKA activity
  IC50: > 20000 nM

## C[C@]12CC[C@H]3[C@@H](C=CC4=CC(=O)[C@H](O)C[C@@]43C)[C@@H]1CC[C@@H]2C(=O)O [compound 3, (+)-2-hydroxyandrosta-4,6-diene-3-one-17-carboxylic acid]
Na+/K+-ATPase (NKA) [1]
  effect on NKA at a high concentration: activate NKA

## C[C@H]1O[C@@H](O[C@H]2[C@@H](O)C[C@H](O[C@H]3[C@@H](O)C[C@H](O[C@H]4CC[C@@]5(C)[C@H](CC[C@@H]6[C@@H]5C[C@@H](O)[C@]5(C)[C@@H](C7=CC(=O)OC7)CC[C@]65O)C4)O[C@@H]3C)O[C@@H]2C)C[C@H](O)[C@@H]1O [digoxin]
Na+/K+-ATPase (NKA) [6]
  IC50: 230 ± 20 nM
